{"source": "ChEMBL document CHEMBL1123647", "about": "“(+)-cis-8-Hydroxy-1-methyl-2-(di-n-propylamino)tetralin: a potent and highly stereoselective 5-hydroxytryptamine receptor agonist” (1987)", "type_in_all_cases": "functional", "conditions_in_all_cases": "sc", "key": {"[1]": {"system": "Rattus norvegicus", "experiment": "Effective dose required for half maximal decrease of DOPA accumulation after subcutaneous administration in striatum tissue of rat brain", "how_it_was_run": "(§1)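 Reserpinized rats (reserpine 5 mg/kg ip) received compound in saline sc. Brain DOPA was measured by HPLC with electrochemical detection. ED50 is the dose giving a half-maximal decrease of DOPA formation, from a dose-response curve of three to five dose levels, n = 3. Maximal reduction was taken as 65% of control for limbic tissue and 80% for striatum.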"}, "[2]": {"system": "Rattus norvegicus", "experiment": "Effective dose required for half maximal decrease of DOPA accumulation after subcutaneous administration in limbic tissue of rat brain", "how_it_was_run": "as §1"}, "[3]": {"system": "Rattus norvegicus", "experiment": "Effective dose required for half maximal decrease of 5-HTP formation after subcutaneous administration of compound in striatum tissue of rat brain", "how_it_was_run": "(§2)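 Reserpinized rats (reserpine 5 mg/kg ip, in glucose solution with a little acetic acid). Compounds were dissolved in saline, pH near neutral, and given sc. Brain 5-HTP was measured by HPLC with electrochemical detection. ED50 is the dose giving a half-maximal decrease of 5-HTP formation in that brain part, from a dose-response curve of five to six dose levels, n = 3-4.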"}, "[4]": {"system": "Rattus norvegicus", "experiment": "Effective dose required for half maximal decrease of 5-HTP formation after subcutaneous administration of compound in limbic tissue of rat brain", "how_it_was_run": "as §2"}, "[5]": {"system": "Rattus norvegicus", "experiment": "Effective dose required for half maximal decrease of 5-HTP formation after subcutaneous administration of compound in hemispheres (cortex) for rat brain", "how_it_was_run": "as §2"}}}
{"compound": "CCCN(CCC)[C@@H]1CCc2cccc(O)c2[C@@H]1C.Cl", "values": [{"measurement": "ED50", "setting": "[1]", "value": "> 50", "unit": "µmol/kg"}, {"measurement": "ED50", "setting": "[2]", "value": "> 50", "unit": "µmol/kg"}]}
{"compound": "CCCN(CCC)[C@@H]1CCc2cccc(OC)c2[C@@H]1C", "values": [{"measurement": "ED50", "setting": "[1]", "value": 1.88, "unit": "µmol/kg"}, {"measurement": "ED50", "setting": "[2]", "value": 1.71, "unit": "µmol/kg"}, {"measurement": "ED50", "setting": "[3]", "value": 0.6, "unit": "µmol/kg"}, {"measurement": "ED50", "setting": "[4]", "value": 0.53, "unit": "µmol/kg"}, {"measurement": "ED50", "setting": "[5]", "value": 0.77, "unit": "µmol/kg"}]}
{"compound": "CCCN(CCC)[C@@H]1CCc2cccc(OC)c2[C@H]1C", "values": [{"measurement": "ED50", "setting": "[1]", "value": "> 50", "unit": "µmol/kg"}, {"measurement": "ED50", "setting": "[2]", "value": "> 50", "unit": "µmol/kg"}, {"measurement": "ED50", "setting": "[3]", "value": "> 50", "unit": "µmol/kg"}, {"measurement": "ED50", "setting": "[4]", "value": "> 50", "unit": "µmol/kg"}, {"measurement": "ED50", "setting": "[5]", "value": "> 50", "unit": "µmol/kg"}]}
{"compound": "CCCN(CCC)[C@@H]1CCc2cccc(O)c2C1", "values": [{"measurement": "ED50", "setting": "[1]", "value": "> 45", "unit": "µmol/kg"}, {"measurement": "ED50", "setting": "[2]", "value": "> 45", "unit": "µmol/kg"}, {"measurement": "ED50", "setting": "[3]", "value": 0.065, "unit": "µmol/kg"}, {"measurement": "ED50", "setting": "[4]", "value": 0.061, "unit": "µmol/kg"}, {"measurement": "ED50", "setting": "[5]", "value": 0.077, "unit": "µmol/kg"}]}
{"compound": "CCCN(CCC)[C@@H]1CCc2cccc(O)c2[C@H]1C", "values": [{"measurement": "ED50", "setting": "[1]", "value": "> 50", "unit": "µmol/kg"}, {"measurement": "ED50", "setting": "[2]", "value": "> 50", "unit": "µmol/kg"}, {"measurement": "ED50", "setting": "[3]", "value": "> 50", "unit": "µmol/kg"}, {"measurement": "ED50", "setting": "[4]", "value": "> 50", "unit": "µmol/kg"}, {"measurement": "ED50", "setting": "[5]", "value": "> 50", "unit": "µmol/kg"}]}
